Data taken from ChEMBL document CHEMBL4270616, “Asymmetrical meta-methoxylated diarylpentanoids: Rational design, synthesis and anti-cancer evaluation in-vitro” (Eur J Med Chem, 2018).

Experiments:
A549 [1] = test: Cytotoxicity against human A549 cells after 72 hrs by MTT assay; type: functional, cell-based; conditions: A549, 72 h
Method in brief: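 Tumour lines kept in DMEM with 10% FBS and 1% penicillin/streptomycin at 37°C, 5% CO2. Seeded at 1500-5000 cells/well by doubling time and size, 24 h, then compound in DMSO-containing medium (final DMSO 0.1%) for 72 h. MTT (5 mg/mL) 4 h at 37°C, DMSO solubilisation, absorbance at 570 nm.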

NHDF = test: Cytotoxicity against NHDF after 72 hrs by MTT assay; type: cell-based; conditions: Homo sapiens
Method in brief: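 NHDF grown in DMEM with 5% FBS at 37°C, 5% CO2. Seeded at 1500-5000 cells/well, 24 h, then compound added in DMSO-containing medium (final DMSO 0.1%) for 72 h. MTT (5 mg/mL in medium) added for 4 h at 37°C, formazan dissolved in DMSO, absorbance read at 570 nm.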

A549 [2] = test: Cytotoxicity against human A549 cells assessed as inhibition of cell proliferation at 20 uM after 72 hrs by MTT assay relative to control; type: functional; conditions: A549, 72 h
Method in brief: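 Single-concentration screen at 20 μM with 72 h exposure in DMEM with 10% FBS, final DMSO 0.1%. Read-out was MTT (5 mg/mL, 4 h, 37°C), DMSO solubilisation and absorbance at 570 nm, expressed as percent inhibition. Lines reaching a threshold percentage went on to IC50 determination.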

SW-620 [3] = test: Induction of apoptosis in human SW620 cells assessed as late apoptotic cells at 2.5 uM after 24 hrs by Annexin V-FITC/propidium iodide staining based flow cytometry (reference value: 0.43%); type: functional
SW-620 [4] = test: Induction of apoptosis in human SW620 cells assessed as early apoptotic cells at 1.25 uM after 48 hrs by Annexin V-FITC/propidium iodide staining based flow cytometry (reference value: 2.75%); type: functional
SW-620 [5] = test: Induction of apoptosis in human SW620 cells assessed as late apoptotic cells at 5 uM after 48 hrs by Annexin V-FITC/propidium iodide staining based flow cytometry (reference value: 0.2%); type: functional
SW-620 [6] = test: Induction of apoptosis in human SW620 cells assessed as necrotic cells at 10 uM after 48 hrs by Annexin V-FITC/propidium iodide staining based flow cytometry (reference value: 0.23%); type: functional
SW-620 [7] = test: Induction of apoptosis in human SW620 cells assessed as necrotic cells at 1.25 uM after 72 hrs by Annexin V-FITC/propidium iodide staining based flow cytometry (reference value: 0.27%); type: functional
SW-620 [8] = test: Induction of apoptosis in human SW620 cells assessed as necrotic cells at 2.5 uM after 72 hrs by Annexin V-FITC/propidium iodide staining based flow cytometry (reference value: 0.27%); type: functional
SW-620 [9] = test: Induction of apoptosis in human SW620 cells assessed as necrotic cells at 5 uM after 72 hrs by Annexin V-FITC/propidium iodide staining based flow cytometry (reference value: 0.27%); type: functional
SW-620 [10] = test: Induction of apoptosis in human SW620 cells assessed as necrotic cells at 10 uM after 72 hrs by Annexin V-FITC/propidium iodide staining based flow cytometry (reference value: 0.27%); type: functional

Structure (SMILES)	IC50 (A549 [1])	IC50 (NHDF)	inhibition at 20 µM (A549 [2])	Activity (SW-620 [3])	Activity (SW-620 [4])	Activity (SW-620 [5])	Activity (SW-620 [6])	Activity (SW-620 [7])	Activity (SW-620 [8])	Activity (SW-620 [9])	Activity (SW-620 [10])
COc1ccc(/C=C2\CCC/C(=C\c3cc(OC)c(OC)c(OC)c3)C2=O)cc1OC	2.9 µM	5.8 µM	> 50%	1%	6.01%	60.42%	1.3%	0.35%	1.36%	0.33%	0.24%
COc1ccc(/C=C2\CCC/C(=C\c3cccc(O)c3)C2=O)cc1OC	4.3 µM	6.8 µM	> 50%	0.64%	4.11%	40.61%	1.06%	0.63%	0.78%	1.23%	0.22%
